Usually LD50 stands for the dose at which mortality reaches 50%. A higher LD50 goes with lower toxicity.

This is an account of results in ChEMBL document CHEMBL3272018, “Synthesis of aziridinylallylaminophosphine oxides and sulfides as potential adjuvant cancer chemotherapeutic agents” (J Med Chem, 1976).

Series [1] has as its system Rattus norvegicus. Briefly: Toxicity in rat allografted with rat Walker 256 cells intramuscularly assessed as change in body weight at 3 mg/kg, qd administered for 5 days. Also on record: dose 3 mg/kg, route intramuscular. As to conditions: in vivo, im, 120 h. The class given is organism-based. In a few lines:
(§1)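 Walker 256 carcinoma solid-tumour system in rats (parent line, or the line resistant to cytoxan). Dosing was one injection per day for 5 days. Toxicity was taken as the average net body-weight change of the treated group minus the average net weight change of the untreated tumour-bearing controls, in grams.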

The nature of series [2]: Therapeutic index, ratio of LD50 for rat allografted with rat Walker 256 cells to ED10 for antitumor activity against rat Walker 256 cells intramuscularly allografted in rat. The class given is cell-based. The note with it: read-out: TI. In a few lines:
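Therapeutic index is LD50/ED10 in the Walker 256 solid tumour system. ED10 is the dose giving a 10% tumour weight reduction, with values extrapolated from dose-response data.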

A short description of series [3]: Toxicity in rat allografted with rat Walker 256 cells intramuscularly. The class given is organism-based.
The test system of series [4] is W256. Briefly: Antitumor activity against rat Walker 256 cells intramuscularly allografted in rat assessed as tumor growth inhibition at 3 mg/kg, qd administered for 5 days relative to control. As to conditions: W256, im, 120 h, route intramuscular, read-out: TGI. Type of series: functional. In outline:
(§2)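 Walker 256 carcinoma grown as a solid tumour in rats, with one injection daily for 5 days. Response is given as T/C %, the treated-group measure over the untreated-control tumour measure; a smaller value means more activity. Host toxicity is the mean net weight change of treated minus control animals, in grams.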

Series [5] deals with W256. Briefly: Antitumor activity against rat Walker 256 cells intramuscularly allografted in rat assessed as survival rate at 3 mg/kg, qd administered for 5 days. Type of series: functional, organism-based. Also on record: dose 3 mg/kg. In a few lines:
(§3)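 Rats bearing Walker 256 carcinoma as a solid tumor; lines 1-8 use a cytoxan-resistant Walker 256 subline. Dosed once daily for 5 days. Treated (T) and untreated control (C) groups are compared, and the response is given as T/C percentage, reflecting increase in survival time. Host weight change is the average weight change of the test group minus that of the controls, in grams.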

The test system of series [6] is W256. Briefly: Antitumor activity against rat Walker 256 cells intramuscularly allografted in rat assessed as tumor growth inhibition. Type of series: functional. The note with it: W256, im. In outline:
(§4)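 Dosed once daily for 5 days. Response is tumor progression in treated (T) versus untreated control (C) animals, expressed as T/C percentage. Host weight change is reported as the average net weight change of the test group minus that of the controls, in grams.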

In series [7] the test system is Musca domestica. Briefly: Toxicity in male house fly assessed as lowest dose required to cause complete sterility administered in food. The class given is organism-based. As to conditions: in vivo, po.
The subject of series [8] is Musca domestica. Briefly: Toxicity in male house fly assessed as lowest dose required to cause complete sterility administered in sugar. The note with it: in vivo, po. Type of series: organism-based.
Series [9] relates to W256. Briefly: Antitumor activity against rat Walker 256 cells intramuscularly allografted in rat assessed as tumor growth inhibition at 0.78 mg/kg, qd administered for 5 days relative to control. Type of series: functional. The note with it: W256, im, 120 h, route intramuscular, read-out: TGI. In outline: as §4
Series [10] has as its system L1210. Briefly: In vivo antitumor activity against mouse L1210 cells in prognostic scoring system assessed as survival rate at 1 mg/kg, qd administered for 9 days. The class given is functional, organism-based. Also on record: dose 1 mg/kg. In outline: (§5)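 L1210 leukaemia in mice, run as an ascites tumour system. Injections were once daily for 9 or 15 days, or as a single dose. Response is the increase in survival time, given as T/C %, treated over untreated controls; a larger value means more activity. Weight change is the treated-group mean minus the control-group mean, in grams.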

Series [11] relates to W256. Briefly: Antitumor activity against rat Walker 256 cells intramuscularly allografted in rat assessed as survival rate at 6.25 mg/kg, qd administered for 5 days. Type of series: functional, organism-based. Details: dose 6.25 mg/kg. In a few lines: as §3
In series [12] the test system is Rattus norvegicus. Briefly: Toxicity in rat allografted with rat Walker 256 cells intramuscularly assessed as change in body weight at 1.56 mg/kg, qd administered for 5 days. As to conditions: in vivo, im, 120 h. Also on record: dose 1.56 mg/kg, route intramuscular. The class given is organism-based. In outline:
as §1

Series [13] relates to W256. Briefly: Antitumor activity against rat Walker 256 cells intramuscularly allografted in rat assessed as tumor growth inhibition at 3.12 mg/kg, qd administered for 5 days relative to control. Type of series: functional. The note with it: W256, im, 120 h, route intramuscular, read-out: TGI. In outline:
as §2

In series [14] the test system is L1210. Briefly: In vivo antitumor activity against mouse L1210 cells in prognostic scoring system assessed as survival rate at 5 mg/kg, qd administered for 9 days. Type of series: functional, organism-based. Details: dose 5 mg/kg. In a few lines:
as §5

Series [15] has as its system Rattus norvegicus. Briefly: Toxicity in rat allografted with rat Walker 256 cells intramuscularly assessed as change in body weight at 3.12 mg/kg, qd administered for 5 days. As to conditions: in vivo, im, 120 h. Type of series: organism-based. Details: dose 3.12 mg/kg, route intramuscular. In a few lines: as §1
Series [16] concerns L1210. Briefly: In vivo antitumor activity against mouse L1210 cells in prognostic scoring system assessed as tumor growth inhibition at 3 mg/kg, qd administered for 9 days relative to control. Type of series: functional. As to conditions: L1210, 216 h, read-out: TGI.
Series [17] concerns Rattus norvegicus. Briefly: Toxicity in rat allografted with rat Walker 256 cells intramuscularly assessed as change in body weight at 6.25 mg/kg, qd administered for 5 days. Type of series: organism-based. Also on record: dose 6.25 mg/kg, route intramuscular. As to conditions: in vivo, im, 120 h. In a few lines: as §1
The test system of series [18] is W256. Briefly: Antitumor activity against rat Walker 256 cells intramuscularly allografted in rat assessed as tumor growth inhibition at 1.56 mg/kg, qd administered for 5 days relative to control. The class given is functional. As to conditions: W256, im, 120 h, route intramuscular, read-out: TGI. In a few lines: as §4
The test system of series [19] is L1210. Briefly: In vivo antitumor activity against mouse L1210 cells in prognostic scoring system assessed as survival rate at 3 mg/kg, qd administered for 9 days. Type of series: functional, organism-based. Also on record: dose 3 mg/kg. In outline: as §5
Series [20] has as its system Rattus norvegicus. Briefly: Toxicity in rat allografted with rat Walker 256 cells intramuscularly assessed as change in body weight at 0.78 mg/kg, qd administered for 5 days. As to conditions: in vivo, im, 120 h. Details: dose 0.78 mg/kg, route intramuscular. The class given is organism-based. In outline: as §1
The subject of series [21] is W256. Briefly: Antitumor activity against rat Walker 256 cells intramuscularly allografted in rat assessed as tumor growth inhibition at 6.25 mg/kg, qd administered for 5 days relative to control. The class given is functional. The note with it: W256, im, 120 h, route intramuscular, read-out: TGI. In a few lines: as §2
Series [22] concerns W256. Briefly: Antitumor activity against rat Walker 256 cells intramuscularly allografted in rat assessed as survival rate at 3.12 mg/kg, qd administered for 5 days. The class given is functional, organism-based. Also on record: dose 3.12 mg/kg. In outline:
as §3

The test system of series [23] is W256. Briefly: Antitumor activity against rat Walker 256 cells intramuscularly allografted in rat assessed as survival rate at 0.78 mg/kg, qd administered for 5 days. The class given is functional, organism-based. Also on record: dose 0.78 mg/kg. In outline: as §3
In series [24] the test system is L1210. Briefly: In vivo antitumor activity against mouse L1210 cells in prognostic scoring system assessed as survival rate at 1.8 mg/kg, qd administered for 9 days. The class given is functional, organism-based. Details: dose 1.8 mg/kg. In a few lines: as §5
Series [25] has as its system W256. Briefly: Antitumor activity against rat Walker 256 cells intramuscularly allografted in rat assessed as survival rate at 1.56 mg/kg, qd administered for 5 days. Type of series: functional, organism-based. Also on record: dose 1.56 mg/kg. In a few lines: as §3

Activity calls are given as the source filed them. The calls are words filed in the database; no cut-off is given here.

As for `C=CCN(CC=C)P(=S)(N1CC1C)N1CC1C` (stereo not given), the Activity in the series with Rattus norvegicus [1] is -7 g; with Musca domestica [7], 1%; in the series on Musca domestica [8], 1%. Also, in [2], the selectivity ratio stood at 10. In series [3], this molecule displayed an LD50 of 7 mg/kg. In addition, the inhibition in vivo at 3 mg/kg in the series on W256 [4] was 14%. In addition, the outcome with W256 [5] was Active. For the same molecule, the ED10 in the series on W256 [6] was 0.7 mg/kg.

For the molecule `C=CCN(CC=C)P(=O)(N1CC1C)N1CC1C` (stereo not given), in the series on W256 [9], the inhibition in vivo at 0.78 mg/kg came to 24%. For the same molecule, the result in the series on L1210 [10], in the series on W256 [11], with L1210 [14], with L1210 [19], in the series with W256 [22] and with W256 [23] was Active. The result in the series on L1210 [24] and in the series with W256 [25] was Active. In addition, the selectivity ratio in series [2] was 9. Further, the Activity is -22 g in the series with Rattus norvegicus [12]; -15 g in the series on Rattus norvegicus [15]; -28 g in the series with Rattus norvegicus [17]; -8 g with Rattus norvegicus [20]; 0.25% in the series with Musca domestica [7]; 0.5% in the series on Musca domestica [8]. In addition, the inhibition in vivo at 3.12 mg/kg in the series on W256 [13] worked out at 0%. Also, the LD50 in series [3] came out at 22 mg/kg. In the series with L1210 [16], the inhibition in vivo at 3 mg/kg was determined as 172%. For the same molecule, the inhibition in vivo at 1.56 mg/kg in the series with W256 [18] turned out to be 5%. Further, the inhibition in vivo at 6.25 mg/kg with W256 [21] stood at 3%. The ED10 with W256 [6] came out at 3.5 mg/kg.
